The results in this text go back to ChEMBL document CHEMBL1136166, “The imidazo[2,1-a]isoindole system. A new skeletal basis for antiplasmodial compounds” (Bioorg Med Chem Lett, 2003).

One may read the IC50 as the concentration that gives 50% inhibition.

SMILES strings stand for the structures. In brackets after ≈: the same amount, converted by molar mass. Several values for one entry are separate records, joined by “and”; a condition that tells them apart may be missing. Equal values may be shown once.

For assay [1], the system named is Plasmodium falciparum. The assay can be described thus: Antiplasmodial potency relative to chloroquine. The class given is functional. The gist of the method:
(§1)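 P. falciparum F32-Tanzania (chloroquine-sensitive) cultured per Trager-Jensen in glucose-enriched RPMI 1640 with 10% human serum, 37 °C, candle jar. Human O+ red cells at 5% haematocrit, 1% parasitaemia. After 24 h, medium replaced with drug-containing medium (final DMSO ≤0.1%) and incubated a further 48 h. Parasitaemia counted on blood smears; IC50 read graphically from % inhibition vs concentration. Triplicate. Index = IC50 chloroquine/IC50 compound ×100.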

Assay [2] deals with Plasmodium falciparum. Kind of assay: In vitro inhibitory concentration against Plasmodium falciparum F32. It counts as functional, organism-based. The gist of the method: as §1
The test system of assay [3] is Ferriprotoporphyrin IX. Kind of assay: Antiplasmodial potency relative to chloroquine in ferriprotoporphyrin biomineralisation assay. The class given is functional. As to conditions: Plasmodium falciparum; call rule not given here.
Assay [4] concerns Ferriprotoporphyrin IX. Kind of assay: In vitro inhibitory concentration against ferriprotoporphyrin in biomineralisation assay (FBIT). The class given is functional, Plasmodium falciparum. Summed up: (§2)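 Heme biomineralization (FBIT): haemin chloride (0.5 mg/mL stock in DMSO), 0.5 M sodium acetate pH 4.4 and compound solution (10 mg/mL stock) were added in that order, final pH 5–5.2, and incubated at 37 °C for 18–24 h. After centrifugation, the pellet was washed with DMSO and the β-haematin dissolved in 0.1 M NaOH; absorbance read at 405 nm. % inhibition calculated against the solvent control.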

The test system of assay [5] is Ferriprotoporphyrin IX. Kind of assay: Inhibitory concentration against ferriprotoporphyrin in biomineralisation assay (FBIT). The class given is functional, Plasmodium falciparum. Summed up:
as §2

Assay [6] concerns Ferriprotoporphyrin IX. Kind of assay: In vitro inhibitory concentration against ferriprotoporphyrin in biomineralisation assay (FBIT); Not active. The class given is functional, Plasmodium falciparum. Summed up: as §2
Assay [7] relates to Ferriprotoporphyrin IX. Kind of assay: Inhibitory concentration against ferriprotoporphyrin in biomineralisation assay (FBIT); Not active. It counts as functional, Plasmodium falciparum. The gist of the method: as §2
Assay [8] deals with Ferriprotoporphyrin IX. Kind of assay: Inhibitory concentration against ferriprotoporphyrin in biomineralisation (FBIT). The class given is functional, Plasmodium falciparum. Summed up: as §2

Regarding `Cn1nc(Cc2ccc3c(c2)OCO3)c2ccccc2c1=O`, in assay [1], the Index is reported as 0.4%. The IC50 in assay [2] is 3.8 µg/mL and 11 µM.
The compound `COc1ccc(CC2(O)c3ccccc3C3=NCCCN32)cc1OC` (stereo unspecified) returned an Index in assay [1] of under 0.1%. The IC50 in assay [2] was 32 µg/mL and 104 µM.
`Oc1nnc(Cc2ccc(Cl)cc2)c2ccccc12` had an Index in assay [1] of 0.18%. Besides, in assay [2], the IC50 was 6 µg/mL and 22 µM.
As for `COc1ccc(C(=O)C(=O)c2ccccc2C(=O)N2CCCCC2)cc1OC`, the Index in assay [1] is given as under 0.1%. Moreover, the IC50 in assay [2] was 32 µg/mL and 84 µM.
`O=C(C(=O)c1ccccc1C(=O)N1CCCCC1)c1ccc(Cl)cc1` gave an Index in assay [1] of 0.12%. Moreover, the IC50 in assay [2] was 12 µg/mL and 33.8 µM.
Consider `COc1cc(CC2(O)c3ccccc3C3=NCCN32)cc(OC)c1OC` (stereo unspecified), for which the Index in assay [3] is 1.6%; in assay [1], 57%. The IC50 in assay [4] is 1740 µM; in assay [2], 0.022 µg/mL and 70 nM; in assay [5] it was 590 µg/mL (≈ 1660 µM).
On to `O=C(Cc1ccc(Cl)cc1)c1ccccc1C(=O)N1CCCCC1`, for which the Index in assay [1] is given as 0.11%. In addition, the IC50 in assay [2] was 12 µg/mL and 35 µM.
The compound `OC1(Cc2ccc(Cl)cc2)c2ccccc2C2=NCCCN21` (stereo unspecified) had an Index in assay [1] of 0.3%. Besides, in assay [2], the IC50 was 3.6 µg/mL and 11.5 µM.
Consider `O=c1[nH]nc(Cc2ccccc2)c2ccccc12`, for which the Index in assay [1] is listed as under 0.1%. For the same compound, in assay [2], the half-inhibitory concentration (IC50) is > 100 µg/mL and > 100 µM.
In assay [1], `COc1cc(C(=O)C(=O)c2ccccc2C(=O)N2CCCCC2)cc(OC)c1OC` registered an Index of under 0.1%. Besides, in assay [2], the half-maximal inhibitory concentration (IC50) was 30 µg/mL and 82 µM.
With `COc1cc(CC(=O)c2ccccc2C(=O)N2CCCCC2)cc(OC)c1OC`, the Index in assay [1] is on record as under 0.1%. Moreover, the IC50 in assay [2] is 100 µg/mL and > 100 µM.
For the compound `OC1(Cc2ccccc2)c2ccccc2C2=NCCCN21` (stereo unspecified), the IC50 entry in assay [6] was “Not Active”; in assay [2], 1 µg/mL and 3.6 µM; in assay [7] it was “Not Active”. The compound also came in with an Index in assay [1] of 1.1%.
For the compound `COc1ccc(C(=O)C(=O)c2ccccc2C(=O)N2CCCCC2)cc1`, the Index in assay [1] is on record as under 0.1%. For the same compound, the IC50 in assay [2] is 17 µg/mL and 48 µM.
On to `COc1ccc(CCc2cc(O)cc(OC)c2C(=O)N2CCCCC2)cc1`, for which the Index in assay [1] came to 0.25%. In addition, the 50% inhibitory concentration (IC50) in assay [2] was 6 µg/mL and 16.3 µM.
Consider `COc1cc(CC2(O)c3ccccc3C3=NCCCN32)cc(OC)c1OC` (stereo unspecified), for which the Index in assay [1] is reported as 0.2%. For the same compound, the IC50 in assay [2] was 5.2 µg/mL and 16.1 µM.
Regarding `Cn1nc(Cc2ccc(Cl)cc2)c2ccccc2c1=O`, the Index in assay [1] is under 0.1%. Moreover, the IC50 in assay [2] was 15 µg/mL and 52.8 µM.
As for `OC1(Cc2ccc3c(c2)OCO3)c2ccccc2C2=NCCN21` (stereo unspecified), the Index in assay [1] is reported as 21%. For the same compound, in assay [2], the IC50 is 0.067 µg/mL and 190 nM.
`C=C[C@H]1CN2CC[C@H]1C[C@H]2[C@H](O)c1ccnc2ccc(OC)cc12` [QUININE] showed an Index in assay [3] of 11%. Besides, the IC50 in assay [4] was 250 µM; in assay [8], 80 µg/mL (≈ 247 µM).
In assay [1], `OC1(Cc2ccccc2)c2ccccc2C2=NCCN21` (stereo unspecified) registered an Index of 0.4%. The IC50 in assay [2] was 2.5 µg/mL and 9.5 µM.
Turning to `COc1cc(Cc2nn(C)c(=O)c3ccccc23)cc(OC)c1OC`, the Index in assay [1] is listed as under 0.1%. The IC50 in assay [2] was 32 µg/mL and > 100 µM.
With `O=C(Cc1ccc2c(c1)OCO2)c1ccccc1C(=O)N1CCCCC1`, the Index in assay [1] was under 0.1%. In assay [2], the IC50 is > 100 µg/mL and > 100 µM.
Take `COc1ccc(CC(=O)c2ccccc2C(=O)N2CCCCC2)cc1OC`: in assay [1], the Index is recorded as under 0.1%. The half-maximal inhibitory concentration (IC50) in assay [2] was 36 µg/mL and 98 µM.
`COc1ccc(CC2(O)c3ccccc3C3=NCCN32)cc1OC` (stereo unspecified) returned an Index in assay [1] of 0.4%. Moreover, the IC50 in assay [2] was 4.9 µg/mL and 9.3 µM.
For `COc1ccc(CC2(O)c3ccccc3C3=NCCCN32)cc1` (stereo unspecified), the Index in assay [1] is listed as 0.5%. The IC50 in assay [2] was 2.3 µg/mL and 7.5 µM.
Regarding `Oc1nnc(Cc2ccc3c(c2)OCO3)c2ccccc12`, the Index in assay [1] is given as under 0.01%. The IC50 in assay [2] was > 100 µg/mL and > 100 µM.
With `COc1ccc(Cc2nnc(O)c3ccccc23)cc1OC`, the Index in assay [1] was under 0.1%. The IC50 in assay [2] was 95 µg/mL and > 100 µM.
In the case of `OC1(Cc2ccc3c(c2)OCO3)c2ccccc2C2=NCCCN21` (stereo unspecified), the Index in assay [1] was under 0.1%. In addition, the IC50 in assay [2] was 38 µg/mL and 104 µM.
Regarding `COc1ccc(CC2(O)c3ccccc3C3=NCCN32)cc1` (stereo unspecified), the concentration for half-maximal inhibition (IC50) result is “Not Active” in assay [6]; 0.017 µg/mL and 40 nM in assay [2]; “Not Active” in assay [7]. Besides, the Index in assay [1] was found to be 100%.
`O=C(C(=O)c1ccccc1C(=O)N1CCCCC1)c1ccc2c(c1)OCO2`: the Index in assay [1] stood at 0.2%. The IC50 in assay [2] is 8.5 µg/mL and 20.7 µM.
Consider `OC1(Cc2ccc(Cl)cc2)c2ccccc2C2=NCCN21` (stereo unspecified), for which the concentration for half-maximal inhibition (IC50) entry in assay [6] is “Not Active”; in assay [2], 0.036 µg/mL and 110 nM; in assay [7], “Not Active”. The compound further gave an Index in assay [1] of 36%.
In the case of `COc1ccc(CCc2cc(O)cc(OC)c2C(=O)O)cc1` [ISONOTHOLAENIC ACID], in assay [1], the Index is given as under 0.1%. In addition, the half-inhibitory concentration (IC50) in assay [2] is 16 µg/mL and 53 µM.
Compound `Cn1nc(Cc2ccccc2)c2ccccc2c1=O` displayed an Index in assay [1] of 0.2%. The IC50 in assay [2] was 5 µg/mL and 20 µM.
In assay [1], `COc1cc(Cc2nnc(O)c3ccccc23)cc(OC)c1OC` showed an Index of under 0.01%. In assay [2], the 50% inhibitory concentration (IC50) is > 100 µg/mL and > 100 µM.
`COc1ccc(Cc2nn(C)c(=O)c3ccccc23)cc1OC` yielded an Index in assay [1] of under 0.1%. Further, the IC50 in assay [2] was 26 µg/mL and 84 µM.
Turning to `COc1ccc(CC(=O)c2ccccc2C(=O)N2CCCCC2)cc1`, the Index in assay [1] is recorded as under 0.1%. Further, the IC50 in assay [2] is > 100 µg/mL and > 100 µM.
Turning to `CCN(CC)CCCC(C)Nc1ccnc2cc(Cl)ccc12` (stereo unspecified) [CHLOROQUINE], the IC50 in assay [4] was 28 µM; in assay [5], 8.5 µg/mL (≈ 26.6 µM).
Turning to `COc1ccc(Cc2nn(C)c(=O)c3ccccc23)cc1`, the IC50 entry is “Not Active” in assay [6]; 1 µg/mL and 3.6 µM in assay [2]; “Not Active” in assay [7]. Moreover, the Index in assay [1] came out at 1.1%.
For the compound `COc1ccc(Cc2nnc(O)c3ccccc23)cc1`, the results for the Index in assay [3] and in assay [1] were 0.5% and 1.1%, respectively. The 50% inhibitory concentration (IC50) in assay [4] was 5750 µM; in assay [2], 1 µg/mL and 3.8 µM; in assay [5], 1530 µg/mL (≈ 5750 µM).
